Measured values as given in ChEMBL document CHEMBL1144923, “Restricted conformation analogues of an anthelmintic cyclodepsipeptide” (2003).

Legend:
Format in all cases: functional
Meriones unguiculatus [1] = assay: Percent reduction of Haemonchus contortus in immunosuppressed jird (Meriones unguiculatus) when CDP administered 0.11 mg/jird orally
Outline: (§1)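 Jirds were immunosuppressed via medicated food; 5 days later each got ~1000 exsheathed infective H. contortus larvae (pre-incubated 1 h in Earle's balanced salt solution) per os. The strain was maintained in sheep. Jirds were randomized by cage (3/group) on day 10 post-inoculation. Compound was suspended in 17% DMSO/83% carboxymethylcellulose and given orally in 0.2 mL, with vehicle-only controls. Worms were recovered after 5 h incubation at 37 °C, fixed in formaldehyde and counted under a dissecting microscope. Percent clearance = (mean control − mean treated)/mean control × 100.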

Meriones unguiculatus [2] = assay: Percent reduction of Haemonchus contortus in immunosuppressed jird (Meriones unguiculatus) when CDP administered 1 mg/jird orally; outline: as §1
Meriones unguiculatus [3] = assay: Percent reduction of Haemonchus contortus in immunosuppressed jird (Meriones unguiculatus) when CDP administered 3 mg/jird orally; outline: as §1
Meriones unguiculatus [4] = assay: Percent reduction of Haemonchus contortus in immunosuppressed jird (Meriones unguiculatus) when CDP administered 0.33 mg/jird orally; outline: as §1
Meriones unguiculatus [5] = assay: Percent reduction of Haemonchus contortus in immunosuppressed jird (Meriones unguiculatus) when CDP administered 5.75 mg/jird orally; outline: as §1
Meriones unguiculatus [6] = assay: Percent reduction of Haemonchus contortus in immunosuppressed jird (Meriones unguiculatus) when CDP administered 2.75 mg/jird orally; outline: as §1

Q: CC(C)C[C@H]1C(=O)O[C@H](Cc2ccccc2)C(=O)N(C)[C@@H](CC(C)C)C(=O)O[C@H](C)C(=O)N(C)[C@@H](CC(C)C)C(=O)O[C@H](Cc2ccccc2)C(=O)N(C)[C@@H](CC(C)C)C(=O)O[C@H](C)C(=O)N1C was tested. Which Reduction (Meriones unguiculatus [1]) did it give?
A: The Reduction was 100%.

Q: Which Reduction (Meriones unguiculatus [2]) does the source give for CC(C)C[C@H]1C(=O)O[C@H](Cc2ccccc2)C(=O)N(C)[C@@H](CC(C)C)C(=O)OC2CCCN(C2=O)[C@@H](CC(C)C)C(=O)O[C@H](Cc2ccccc2)C(=O)N(C)[C@@H](CC(C)C)C(=O)O[C@H](C)C(=O)N1C (stereo partly specified) here?
A: Its Reduction is 89%.

Q: And the Reduction (Meriones unguiculatus [1])?
A: Its Reduction is 36%.

Q: And the Reduction (Meriones unguiculatus [3])?
A: The Reduction was 99%.

Q: What about the Reduction (Meriones unguiculatus [4]) of the same compound?
A: The Reduction was 75%.

Q: What does the source list for CC(C)C[C@H]1C(=O)O[C@H](Cc2ccccc2)C(=O)N(C)[C@@H](CC(C)C)C(=O)O[C@@H]2CCN(C2=O)[C@@H](CC(C)C)C(=O)O[C@H](Cc2ccccc2)C(=O)N(C)[C@@H](CC(C)C)C(=O)O[C@H](C)C(=O)N1C?
A: Reduction (Meriones unguiculatus [5]): 89%; Reduction (Meriones unguiculatus [6]): 69%

Q: How did the Reduction (Meriones unguiculatus [2]) turn out when CC(C)C[C@H]1C(=O)O[C@H](Cc2ccccc2)C(=O)N(C)[C@@H](CC(C)C)C(=O)OC2CCCCN(C2=O)[C@@H](CC(C)C)C(=O)O[C@H](Cc2ccccc2)C(=O)N(C)[C@@H](CC(C)C)C(=O)O[C@H](C)C(=O)N1C (stereo partly specified) was run?
A: Its Reduction is 100%.

Q: What about the Reduction (Meriones unguiculatus [1]) of the same compound?
A: Its Reduction is 91%.

Q: What about the Reduction (Meriones unguiculatus [3]) of the same compound?
A: The Reduction was 100%.

Q: What about the Reduction (Meriones unguiculatus [4]) of the same compound?
A: The Reduction was 99%.
